In ChEMBL document CHEMBL4513216, “Probing the Open Global Health Chemical Diversity Library for Multistage-Active Starting Points for Next-Generation Antimalarials” (ACS Infect Dis, 2020) one finds cytotoxicity data, which are given here for 39 molecules.

Each structure is given as a SMILES string.

The nature of the data set: Toxicity liver stage against HepG2, at 10uM. The data set is classed as cell-based. Further details: test concentration 10 uM, cell line HepG2-A16-CD81EGFP. To be noted: human, HepG2-A16-CD81EGFP cells; read-out: INHIBITION
A digest of the protocol: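 Uninfected HepG2-A16-CD81EGFP cells, 3 × 10^3 per well, 1536-well, plated on prespotted compound at 10 μM final, parasite-free screening media added to match infected plates; puromycin 10 μM positive, DMSO 0.5% negative; run in parallel with 48 h PbLuc assay at 37 °C, 5% CO2; viability by CellTiter-Glo luminescence, normalized to controls.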
As for `O=C(NCCCN1CCCCCC1=O)c1n[nH]c(=O)c2ccccc12`, the cytotoxicity at 10 µM was -12.3%.

Consider `CN1CCC(N(CCc2ccccc2)C(=O)c2ccc(C#N)nc2)CC1`, for which the cytotoxicity at 10 µM was -3.33%.

Turning to `Cc1noc(C)c1-c1cccc(C2CCN(S(=O)(=O)N(C)C)CC2)n1`, the cytotoxicity at 10 µM worked out at 8.18%.

As to `Cc1cc(=O)n2nc(Oc3ccc(Cl)c(C)c3)sc2n1`, the cytotoxicity at 10 µM is -19%.

Take `O=C(O)c1cc(NS(=O)(=O)c2ccc(Br)s2)c(F)cc1F`: the cytotoxicity at 10 µM is -7.1%.

Consider `CCCc1nc(CNCC2CCCN2c2cccnn2)no1` (centres undefined), for which the cytotoxicity at 10 µM is -9.52%.

On to `COc1cccc(-c2nc(C)c(C(=O)N[C@H](CO)CCSC)s2)c1`, for which the cytotoxicity at 10 µM came out at 4.63%.

On to `O=C(CN1CCOC(c2ccc(Cl)s2)C1)NCc1ccco1` (centres undefined), for which the cytotoxicity at 10 µM was -3.09%.

`Cc1cnc(N2CCC(c3ccncc3)CC2)nc1-c1ccnn1C`: the cytotoxicity at 10 µM came to 28.7%.

With `CSCC(CCO)NC(=O)Nc1cccc(Br)c1C` (centres undefined), the cytotoxicity at 10 µM was -3.7%.

With `CC(=O)N1CCC2(CCN(C(=O)c3ccc(C)c(C(F)(F)F)c3)CC2)C1`, the cytotoxicity at 10 µM is 3.73%.

For the molecule `Cc1ccccc1OCC(=O)NCC(c1ccc(N(C)C)cc1)N(C)C` (centres undefined), the cytotoxicity at 10 µM is -30.2%.

With `Cc1csc(N2CCN(CC(=O)N3CCCC3)CC2C)n1` (centres undefined), the cytotoxicity at 10 µM is -0.456%.

On to `CCC1(CO)CCCN(C(=O)c2cc(COc3ccccc3F)[nH]n2)C1` (centres undefined), for which the cytotoxicity at 10 µM turned out to be 20.8%.

For `NC(=O)COc1ccc(CN2CC[C@@]3(O)CCCC[C@H]3C2)cc1Cl`, the cytotoxicity at 10 µM is -6.87%.

Take `COC(=O)c1oc(CNC(C)(C)CO)cc1C`: the cytotoxicity at 10 µM worked out at 10.5%.

Consider `Cc1cccc(N2CC3(CCN(S(=O)(=O)c4cccs4)C3)CC2=O)c1` (centres undefined), for which the cytotoxicity at 10 µM was -1.21%.

For `CN(CC(C)(C)C)c1ccc(C(=O)NCCCc2ccccn2)cn1`, the cytotoxicity at 10 µM was -49.1%.

For the molecule `Cc1nccc([C@@H]2C[C@@H]3CCN(Cc4ccco4)C[C@H]3O2)n1`, the cytotoxicity at 10 µM was -2.61%.

On to `COCCN(Cc1cnn(C)c1)c1nc2c(s1)c(C)nn2C`, for which the cytotoxicity at 10 µM is -42.4%.

`CS(=O)(=O)NCCC(=O)Nc1cnn(-c2ccccc2Cl)c1`: the cytotoxicity at 10 µM was -0.0414%.

Take `CCOC(C)c1noc(CN(C)C(=O)c2cc3ccccn3c2)n1` (centres undefined): the cytotoxicity at 10 µM came out at 7.17%.

Regarding `c1cncc(CN(Cc2ccc(-n3ccnc3)cc2)CC2CCCO2)c1` (centres undefined), the cytotoxicity at 10 µM was -0.242%.

In the case of `CCOCC1CN(C(=O)c2ccco2)Cc2cnn(CC)c21` (centres undefined), the cytotoxicity at 10 µM is -69%.

Take `COc1cccc(OC2CN(C(=O)c3ccoc3C)C2)c1`: the cytotoxicity at 10 µM stood at 9.21%.

For `CN(C)C(=O)N1CCC2(CC1)COCCN(c1ncccn1)C2`, the cytotoxicity at 10 µM was determined as 8.42%.

For the molecule `COCC(=O)N1C[C@@H](OCc2cccnc2)[C@H]2OCCC[C@@H]21`, the cytotoxicity at 10 µM came out at 2.53%.

As for `Cn1nc(CN2CCCCC2)c2c1CN(C(=O)c1cccc(C#N)c1)C2`, the cytotoxicity at 10 µM was -2.21%.

For the molecule `O=C(c1ccccc1)N1CCC2(CCCN2c2ncccn2)CC1`, the cytotoxicity at 10 µM is -127%.

For the molecule `O=C1COC2(CCN(Cc3ccncc3)CC2)CN1c1ccccc1`, the cytotoxicity at 10 µM was -126%.

Regarding `Cc1cnn(CC2CN(Cc3nc4cccnc4[nH]3)CCO2)c1` (centres undefined), the cytotoxicity at 10 µM is -1.04%.

Turning to `CCNC(=O)NC[C@H]1COCc2nc3cc(C)ccc3n21`, the cytotoxicity at 10 µM was determined as 3.72%.

Take `Cc1ccccc1C(=O)N1CCCn2cnc(CN3CCCC3=O)c2C1`: the cytotoxicity at 10 µM was found to be 10.2%.

In the case of `CCNC(=O)[C@@H]1C[C@H](N)CN1C(=O)Cc1cc(C)ccc1C`, the cytotoxicity at 10 µM was determined as 2.43%.

`COc1ccccc1N1CC(NC(=O)Cn2cc(C)nn2)CC1=O` (centres undefined): the cytotoxicity at 10 µM amounted to 11.6%.

Turning to `CCc1ccc(C(=O)NC[C@H]2CCCN2C(=O)c2ccc(CC)o2)o1`, the cytotoxicity at 10 µM was -5.54%.

Turning to `Cc1cc(NC(=O)NCc2ccccn2)n(C)n1`, the cytotoxicity at 10 µM was found to be 2.14%.

For the molecule `COc1ccncc1NCc1cscn1`, the cytotoxicity at 10 µM was determined as 6.44%.

In the case of `COCCc1noc(CN2CCCCC2Cn2nc(C)cc2C)n1` (centres undefined), the cytotoxicity at 10 µM amounted to 0.962%.
